Reference: ChEMBL document CHEMBL1156071, “Novel L-xylose derivatives as selective sodium-dependent glucose cotransporter 2 (SGLT2) inhibitors for the treatment of type 2 diabetes” (J Med Chem, 2009)

Key:
Mus musculus = experiment: Induction of glucosuria in high fat diet induced obese albino C57 mouse at 10 to 100 mg/kg, po administered as single administration measured after 17 hrs by glucose excretion assay; type: functional, organism-based
In short: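 Adult C57 diet-induced obese mice were given one oral gavage dose spanning 10 to 100 mg/kg. Urinary glucose excretion was measured over the first 17 h after dosing, n = 6 per group, with a vehicle-treated group included.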

[1] = target: T1, Sodium/glucose cotransporter 2 (Mus musculus, UniProt Q923I7); experiment: Inhibition of mouse SGLT2-mediated [14C]alpha-methylglucopyranoside uptake by cell based assay
T1 sequence (Q923I7 whole entry): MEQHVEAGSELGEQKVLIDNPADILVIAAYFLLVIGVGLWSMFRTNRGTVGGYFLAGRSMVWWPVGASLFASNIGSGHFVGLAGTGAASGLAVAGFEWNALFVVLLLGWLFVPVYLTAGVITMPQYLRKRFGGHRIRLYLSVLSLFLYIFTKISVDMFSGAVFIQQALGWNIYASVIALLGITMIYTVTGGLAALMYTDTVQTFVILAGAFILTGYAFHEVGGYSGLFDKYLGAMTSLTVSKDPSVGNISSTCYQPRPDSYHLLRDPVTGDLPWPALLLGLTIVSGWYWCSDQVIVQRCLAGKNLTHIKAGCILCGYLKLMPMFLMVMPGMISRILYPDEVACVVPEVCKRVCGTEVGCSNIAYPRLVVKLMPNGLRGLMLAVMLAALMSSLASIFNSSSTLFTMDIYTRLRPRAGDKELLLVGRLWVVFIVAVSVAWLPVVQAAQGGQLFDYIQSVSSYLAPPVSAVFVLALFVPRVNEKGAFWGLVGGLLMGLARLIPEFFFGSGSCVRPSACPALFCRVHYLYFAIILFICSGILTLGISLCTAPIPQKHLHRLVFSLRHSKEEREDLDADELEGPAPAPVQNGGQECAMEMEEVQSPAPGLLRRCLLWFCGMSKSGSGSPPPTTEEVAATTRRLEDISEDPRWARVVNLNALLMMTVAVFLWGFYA

[2] = target: T2, Sodium/glucose cotransporter 2 (Homo sapiens, UniProt P31639); experiment: Inhibition of human SGLT2 expressed in HEK293 cells assessed as inhibition of [14C]alpha-methylglucopyranoside uptake; type: cell-based
T2 sequence (P31639 whole entry): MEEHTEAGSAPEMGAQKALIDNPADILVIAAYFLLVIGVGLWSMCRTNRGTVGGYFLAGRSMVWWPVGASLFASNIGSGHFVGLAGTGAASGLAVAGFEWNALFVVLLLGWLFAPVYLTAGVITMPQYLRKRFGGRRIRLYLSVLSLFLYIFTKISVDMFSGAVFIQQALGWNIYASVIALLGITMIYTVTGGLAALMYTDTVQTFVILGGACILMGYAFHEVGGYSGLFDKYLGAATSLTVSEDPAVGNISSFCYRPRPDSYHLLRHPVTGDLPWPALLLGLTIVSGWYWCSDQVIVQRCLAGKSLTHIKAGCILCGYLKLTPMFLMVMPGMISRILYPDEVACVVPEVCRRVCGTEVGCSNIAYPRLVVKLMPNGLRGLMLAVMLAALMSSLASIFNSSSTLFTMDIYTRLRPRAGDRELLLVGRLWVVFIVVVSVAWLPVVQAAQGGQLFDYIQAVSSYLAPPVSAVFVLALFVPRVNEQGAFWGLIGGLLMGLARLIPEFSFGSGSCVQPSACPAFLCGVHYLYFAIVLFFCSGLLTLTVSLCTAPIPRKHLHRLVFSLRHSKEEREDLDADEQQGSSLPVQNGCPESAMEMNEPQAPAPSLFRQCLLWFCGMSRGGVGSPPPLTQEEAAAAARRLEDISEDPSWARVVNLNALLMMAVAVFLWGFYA
In short: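 Cells stably expressing human SGLT2 were used to measure sodium-coupled uptake of [14C]α-methylglucopyranoside, a metabolically stable SGLT-specific glucose analogue. Uptake was measured across increasing compound concentrations, and IC50 was derived from the inhibition of uptake.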

| SMILES | Activity (Mus musculus) | IC50 [1] | IC50 [2] |
| --- | --- | --- | --- |
| CCOc1ccc(Cc2cc([C@@H]3OC(OC)[C@@H](O)[C@H](O)[C@H]3O)ccc2Cl)cc1 (mixture of isomers; 7a) | Dose-dependent effect |  |  |
| CCOc1ccc(Cc2cc([C@@H]3OC(OC(C)C)[C@@H](O)[C@H](O)[C@H]3O)ccc2Cl)cc1 (mixture of isomers) |  | 190 nM | 420 nM |
| COC1O[C@@H](c2ccc(Cl)c(Cc3ccc(Oc4nccs4)cc3)c2)[C@H](O)[C@@H](O)[C@@H]1O (mixture of isomers) |  | 60 nM | 150 nM |
| COCCOc1ccc(Cc2cc([C@@H]3OC(OC)[C@@H](O)[C@H](O)[C@H]3O)ccc2Cl)cc1 (mixture of isomers) |  | 16 nM | 45 nM |
| CCOc1ccc(Cc2cccc([C@@H]3OC(OC)[C@@H](O)[C@H](O)[C@H]3O)c2)cc1 (mixture of isomers) |  | 220 nM | 1100 nM |
| CCOc1ccc(Cc2cc([C@@H]3OC(OCC)[C@@H](O)[C@H](O)[C@H]3O)ccc2Cl)cc1 (mixture of isomers) |  | 19 nM | 58 nM |
| CCOc1ccc(Cc2cc([C@]3(C)OC(OC)[C@@H](O)[C@H](O)[C@H]3O)ccc2Cl)cc1 (mixture of isomers) |  | 220 nM | 590 nM |
| CCOc1ccc(Cc2cc([C@@H]3OC(O)[C@@H](O)[C@H](O)[C@H]3O)ccc2Cl)cc1 (mixture of isomers) |  | 100 nM | 280 nM |
| COC1O[C@@H](c2ccc(Cl)c(Cc3ccc(OCCO)cc3)c2)[C@H](O)[C@@H](O)[C@@H]1O (mixture of isomers) |  | 9.5 nM | 36 nM |
| COc1ccc(Sc2cc([C@@H]3OC(OC)[C@@H](O)[C@H](O)[C@H]3O)ccc2Cl)cc1 (mixture of isomers) |  | 100 nM | 180 nM |
| CCOc1ccc(Cc2cc([C@@H]3OC(OC(C)C)[C@@H](O)[C@H](O)[C@H]3O)ccc2Cl)cc1 (stereo in doubt; 9b) |  | 15 nM | 33 nM |
| COC1O[C@@H](c2ccc(Cl)c(Cc3ccc(OC(=S)N(C)C)cc3)c2)[C@H](O)[C@@H](O)[C@@H]1O (mixture of isomers) |  | 330 nM | 740 nM |
| CCOc1ccc(Cc2cc([C@@H]3OC(OCCN(C)C)[C@@H](O)[C@H](O)[C@H]3O)ccc2Cl)cc1 (mixture of isomers) |  | 2200 nM | 3600 nM |
| CCOc1ccc(-c2cccc([C@@H]3OC(OC)[C@@H](O)[C@H](O)[C@H]3O)c2)cc1 (mixture of isomers) |  | 1900 nM | 4600 nM |
| CCOc1ccc(Oc2cc([C@@H]3OC(OC)[C@@H](O)[C@H](O)[C@H]3O)ccc2Cl)cc1 (mixture of isomers) |  | 1900 nM | 2400 nM |
